From ChEMBL document CHEMBL1145126, “Novel derivatives of benzo[b]thieno[2,3-c]quinolones: synthesis, photochemical synthesis, and antitumor evaluation” (J Med Chem, 2003)

Legend:
[1] = tested on: Caco-2; test: In vitro inhibitory effect on growth of human CaCo-2 tumor cell line; format: functional, cell-based
[2] = tested on: HBL; test: In vitro inhibitory effect on growth of human HBL tumor cell line; format: functional, cell-based
[3] = tested on: HeLa; test: In vitro inhibitory effect on growth of human HeLa tumor cell line; format: functional, cell-based
[4] = tested on: HEp-2; test: In vitro inhibitory effect on growth of human Hep-2 tumor cell line; format: functional, cell-based
[5] = tested on: MCF7; test: In vitro inhibitory effect on growth of human MCF-7 tumor cell line; format: functional, cell-based
[6] = tested on: WI-38; test: In vitro inhibitory effect on growth of human normal WI-38 cell line; format: functional, cell-based
[7] = tested on: MIA PaCa-2; test: In vitro inhibitory effect on growth of human MIAPaCa-2 tumor cell line; format: functional, cell-based
[8] = tested on: ME67.1; test: In vitro inhibitory effect on growth of human ME 67.1 tumor cell line; format: functional, cell-based
[9] = tested on: ME67.3; test: In vitro inhibitory effect on growth of human ME 67.3 tumor cell line; format: functional, cell-based
[10] = tested on: Melanoma cell; test: Percentage of apoptotic cells after treatment of Melanoma cells with 5*10e-6 M compound for 5 hr; format: functional, Homo sapiens
Method in brief: (§1)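 HBL melanoma cells seeded at 2 × 10^5 cells/mL, exposed after 48 h to compound for 5 h, then washed in PBS and stained with Annexin-V-FLUOS for 15 min at ambient temperature. Scored by fluorescence microscopy as apoptotic (green) cells over total cells.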

[11] = tested on: HBL; test: Effect on adhesion of Melanoma cell line (HBL) at 10*10e-5 M at 1 hr incubation time; format: functional, Homo sapiens
Method in brief: (§2)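 HBL melanoma cells exposed to compound at the stated concentration and time; cells still attached to the plastic substratum quantified by MTT test. Result given as ratio (%) of treated to control cells; one of three parallel experiments reported.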

[12] = tested on: HBL; test: Effect on adhesion of Melanoma cell line (HBL) at 10*10e-5 M at 24 hr incubation time; format: functional, Homo sapiens; method in brief: as §2
[13] = tested on: HBL; test: Effect on adhesion of Melanoma cell line (HBL) at 10*10e-5 M at 2 hr incubation time; format: functional, Homo sapiens; method in brief: as §2
[14] = tested on: HBL; test: Effect on adhesion of Melanoma cell line (HBL) at 10*10e-5 M at 3h incubation time; format: functional, Homo sapiens; method in brief: as §2
[15] = tested on: HBL; test: Effect on adhesion of Melanoma cell line (HBL) at 5*10e-6 M at 1 hr incubation time; format: functional, Homo sapiens; method in brief: as §2
[16] = tested on: HBL; test: Effect on adhesion of Melanoma cell line (HBL) at 5*10e-6 M at 24 hr incubation time; format: functional, Homo sapiens; method in brief: as §2
[17] = tested on: HBL; test: Effect on adhesion of Melanoma cell line (HBL) at 5*10e-6 M at 3h incubation time; format: functional, Homo sapiens; method in brief: as §2
[18] = tested on: Melanoma cell; test: Percentage of apoptotic cells after treatment of Melanoma cells with 1*10e-5 M compound for 5 hr; format: functional, Homo sapiens; method in brief: as §1
[19] = tested on: Melanoma cell; test: Percentage of apoptotic cells after treatment of Melanoma cells with 1*10e-6 M compound for 5 hr; format: functional, Homo sapiens; method in brief: as §1
[20] = tested on: HBL; test: Effect on adhesion of Melanoma cell line (HBL) at 5*10e-6 M at 2 hr incubation time; format: functional, Homo sapiens; method in brief: as §2

IC50 [1] [µM]	IC50 [3] [µM]	IC50 [5] [µM]	IC50 [7] [µM]	Structure (SMILES)	IC50 [2] [µM]	IC50 [4] [µM]	IC50 [6] [µM]	IC50 [8] [µM]	IC50 [9] [µM]	Apoptotic cell [10] [%]	Ratio [11] [%]	Ratio [12] [%]	Ratio [13] [%]	Ratio [14] [%]	Ratio [15] [%]	Ratio [16] [%]	Ratio [17] [%]	Apoptotic cell [18] [%]	Apoptotic cell [19] [%]	Ratio [20] [%]
3.8	6.3	10	6.6	CN(C)CCCNC(=O)c1ccc2c(c1)sc1c(O)nc3ccccc3c12	1	6.6	4.4	–	–	–	–	–	–	–	–	–	–	–	–	–
0.62	2.5	4.27	1.4	CN(C)CCCn1c(=O)c2sc3ccccc3c2c2ccccc21	0.58	3.63	4.5	–	–	–	–	–	–	–	–	–	–	–	–	–
0.79	1	5.8	1.25	CN(C)CCCn1c(=O)c2sc3cc([N+](=O)[O-])ccc3c2c2ccccc21	1.2	3.54	2.4	–	–	–	–	–	–	–	–	–	–	–	–	–
4.79	34.7	19.5	4.79	CN(C)CCCN(C(=O)c1ccc2c(c1)sc1c(O)nc3ccccc3c12)c1ccccc1	0.67	3.16	10	–	–	–	–	–	–	–	–	–	–	–	–	–
0.47	1.3	0.59	1	COC(=O)c1ccc2c(c1)sc1c(=O)n(CCCN(C)C)c3ccccc3c12	0.35	0.65	1.6	–	–	–	–	–	–	–	–	–	–	–	–	–
0.49	2.8	2.63	1	CN(C)CCCn1c(=O)c2sc3cc(C(=O)Nc4ccccc4)ccc3c2c2ccccc21	0.01	1.77	2.3	0.79	0.19	29	87	28	87	81	90	62	95	35	9	98
0.98	0.65	4.6	2.5	CN(C)CCCn1c(=O)c2sc3cc(F)ccc3c2c2ccccc21	3.98	3.16	2.9	–	–	–	–	–	–	–	–	–	–	–	–	–
0.47	0.85	2.2	0.51	COc1ccc2c(c1)sc1c(=O)n(CCCN(C)C)c3ccccc3c12	1.58	2.96	2.3	–	–	–	–	–	–	–	–	–	–	–	–	–
1.7	1	4.5	1.1	Cc1ccc2c(c1)sc1c(=O)n(CCCN(C)C)c3ccccc3c12	1.1	3.63	2.45	–	–	–	–	–	–	–	–	–	–	–	–	–
